Active and inactive are the calls of the source. The rule behind the calls is not given here.
Columns and labels:
[1] = tested on: Mus musculus; assay: Antidiabetic activity in high fat diet-fed C57BL/6J mouse assessed as decrease in blood glucose level at 250 mg/kg/day, po for 4 weeks measured after 60 mins by intraperitoneal glucose tolerance test; type: functional, organism-based
Procedure, shortened: (§1)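 High-fat-diet (60 kcal%, 8 weeks) male C57BL/6J mice were randomized by body weight and fed glucose, then dosed orally once daily in cellulose/lactose vehicle. ipGTT was done at 4 weeks: D-glucose 2 g/kg ip, glucometer readings at 0, 15, 30, 60, 90 and 120 min. n = 5–8.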

[2] = tested on: Mus musculus; assay: Antidiabetic activity in high fat diet-fed C57BL/6J mouse assessed as decrease in blood glucose level at 250 mg/kg/day, po for 4 weeks measured after 120 mins by intraperitoneal glucose tolerance test; type: functional, organism-based; procedure, shortened: as §1
[3] = tested on: Mus musculus; assay: Antidiabetic activity in C57BLKS/J-db/db mouse assessed as reduction of fasting blood glucose level at 250 mg/kg/day, po for 5 weeks; type: functional, organism-based
[4] = tested on: Mus musculus; assay: Antiobese activity in high fat diet-fed C57BL/6J mouse assessed as decrease in plasma triglyceride level at 250 mg/kg/day, po for 6 weeks; type: functional; parameters: scale not given: the % may be the effect or the level left
Procedure, shortened: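 DIO male C57BL/6J mice received daily oral dosing in cellulose/lactose vehicle for 6 weeks and were killed after the final dose. Plasma and liver triglycerides were measured by triglyceride assay kit, and fat depots were weighed.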

[5] = tested on: Mus musculus; assay: Antidiabetic activity in high fat diet-fed C57BL/6J mouse assessed as decrease in plasma insulin level at 250 mg/kg/day, po for 4 weeks; type: functional; parameters: scale not given: the % may be the effect or the level left
Procedure, shortened: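 DIO male C57BL/6J mice (60 kcal% fat diet for 8 weeks) were gavaged daily in 0.5% microcrystalline cellulose/1.6% lactose vehicle. Plasma insulin was determined by ELISA after 4 weeks of treatment. Mean ± SE, n = 5–8.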

[6] = tested on: Mus musculus; assay: Antiobese activity in C57BLKS/J-db/db mouse assessed as decrease in plasma triglyceride level at 250 mg/kg/day, po […]; type: functional; parameters: scale not given: the % may be the effect or the level left
Procedure, shortened: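 db/db mice were gavaged once daily in 0.5% microcrystalline cellulose/1.6% lactose vehicle for 6 weeks and killed after the final dose. Plasma triglycerides were measured with a colorimetric triglyceride assay kit.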

[7] = tested on: Mus musculus; assay: Antidiabetic activity in C57BLKS/J-db/db mouse assessed as decrease in area under curve at 50 mg/kg/day, po for 4 weeks by insulin tolerance test; type: functional; parameters: scale not given: the % may be the effect or the level left

CN(C)C(=N)NC(=N)N [METFORMIN]
Activity [1]: Active
Activity [2]: Active
Activity [3]: Active
Activity [4]: 33%
Activity [5]: 43%
Activity [6]: 23%
Activity [7]: 14%
